Converted amounts (≈) assume the structure as drawn.
How the values were obtained:
[1] = test system: Mycobacterium tuberculosis; assay: Antitubercular activity against Mycobacterium tuberculosis H37Rv assessed as inhibition of microbial growth incubated by measuring turbidity for 5 days by serial microdilution based colorimetric assay; assay type: functional; conditions: 120 h, dose 20 µM, time 5 day
Method in brief: (§1)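 Strains grown in Middlebrook 7H9 with ADS (BSA, dextrose, NaCl) and 1% glycerol. Compounds from 40 mM DMSO stocks were two-fold serially diluted in plate broth. Inoculum was a 1/25 dilution of a mid-log culture at McFarland 1.0, about 10⁶ CFU/well. Plates sealed and held 5 days at 37 °C. MIC is the lowest concentration with no visible turbidity. Rifampicin was the control drug.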

[2] = test system: Mycobacterium tuberculosis; assay: Antimycobacterial activity against Mycobacterium tuberculosis InhA-OE strain assessed as inhibition of microbial growth at 20 uM incubated for 5 days by serial microdilution based colorimetric assay; assay type: functional; conditions: 120 h, time 5 day
[3] = test system: Mycobacterium tuberculosis; assay: Antitubercular activity against Mycobacterium tuberculosis H37Rv under aerobic condition; assay type: functional
[4] = test system: Mycobacterium tuberculosis; assay: Antitubercular activity against Mycobacterium tuberculosis H37Rv; assay type: functional; method in brief: as §1
[5] = test system: Mycobacterium tuberculosis; assay: Antitubercular activity against Mycobacterium tuberculosis H37Rv under anerobic condition; assay type: functional
[6] = Cytotoxicity against African green monkey Vero E6 cells assessed as reduction in cell viability incubated for 48 hrs by neutral red assay; assay type: cell-based; conditions: Chlorocebus aethiops
Method in brief: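 Vero kidney […] were seeded at 25,000 cells/well and allowed 24 h before compound was added, then incubated 48 h. Viable cells were read by neutral red uptake. IC50 was taken from log plots of growth inhibition versus concentration. Doxorubicin was the positive control and DMSO the vehicle control.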

[7] = Selectivity index, ratio of CC50 for african green monkey Vero cells to MIC for Mycobacterium tuberculosis H37Rv; assay type: toxicity; conditions: read-out: Selectivity Index

| Compound | MIC [1] | other results |
| --- | --- | --- |
| COC(=O)/C=C\N(/N=C/C1=CCCCC1)S(=O)(=O)c1ccc(C)cc1 | > 20 µM |  |
| C/C=C/C=C/C=N/N(/C=C/C(=O)OC)S(=O)(=O)c1ccc(C)cc1 | 5 µM | MIC [2]: 10 µM |
| COC(=O)/C=C\N(/N=C/c1ccc[nH]1)S(=O)(=O)c1ccc(C)cc1 | > 20 µM |  |
| COC(=O)/C=C\N(/N=C/c1ccc2ccccc2c1)S(=O)(=O)c1ccc(C)cc1 | 20 µM |  |
| COC(=O)/C=C\N(/N=C/c1ccc(Br)cc1)S(=O)(=O)c1ccc(C)cc1 | > 20 µM |  |
| COC(=O)/C=C\N(/N=C/c1ccccc1C(F)(F)F)S(=O)(=O)c1ccc(C)cc1 | > 20 µM |  |
| COC(=O)/C=C\N(/N=C/c1ccco1)S(=O)(=O)c1ccc(C)cc1 | 20 µM |  |
| COC(=O)/C=C\N(/N=C/C1=CC2CC(C1)C2(C)C)S(=O)(=O)c1ccc(C)cc1 (stereo not drawn) | > 20 µM |  |
| COC(=O)/C=C\N(/N=C/c1ccc(OC)c(OC)c1)S(=O)(=O)c1ccc(C)cc1 | > 20 µM |  |
| Cc1cc(C)nc(NNC(=O)c2ccccn2)n1 |  | IC90 [3]: 1.51 µg/mL (≈ 6.21 µM); MIC [4]: 6.08 µg/mL (≈ 25 µM); IC90 [5]: 2.02 µg/mL (≈ 8.3 µM) |
| COC(=O)/C=C\N(/N=C/c1ccccc1)S(=O)(=O)c1ccc(C)cc1 | 20 µM |  |
| COC(=O)/C=C\N(/N=C/c1ccccc1OC)S(=O)(=O)c1ccc(C)cc1 | > 20 µM |  |
| COC(=O)/C=C/N(/N=C/C=C/c1ccc(OC)cc1)S(=O)(=O)c1ccc(C)cc1 | 10 µM |  |
| COC(=O)/C=C/N(/N=C/c1ccco1)S(=O)(=O)c1ccc(C)cc1 | 5 µM | MIC [2]: 10 µM |
| COC(=O)/C=C\N(/N=C/c1ccc([N+](=O)[O-])cc1)S(=O)(=O)c1ccc(C)cc1 | > 20 µM |  |
| C/C=C/C=C/C=N/N(/C=C\C(=O)OC)S(=O)(=O)c1ccc(C)cc1 | 20 µM |  |
| COC(=O)/C=C/N(/N=C/c1ccc2ccccc2c1)S(=O)(=O)c1ccc(C)cc1 | 1.25 µM | IC50 [6]: > 11.6 µM; MIC [2]: 2.5 µM; selectivity ratio [7]: 9.28 |

| Compound | MIC [1] | other results |
| --- | --- | --- |
| COC(=O)/C=C/N(/N=C/c1ccc(OC)c(OC)c1)S(=O)(=O)c1ccc(C)cc1 | > 20 µM |  |
| COC(=O)/C=C/N(/N=C/c1ccc(Br)cc1)S(=O)(=O)c1ccc(C)cc1 | > 20 µM |  |
| CO[C@H]1/C=C/O[C@@]2(C)Oc3c(C)c(O)c4c(O)c(c(/C=N/N5CCN(C)CC5)c(O)c4c3C2=O)NC(=O)/C(C)=C\C=C\[C@H](C)[C@H](O)[C@@H](C)[C@@H](O)[C@@H](C)[C@H](OC(C)=O)[C@@H]1C [RIFAMPIN] | 0.3 µM |  |
| COC(=O)/C=C/N(/N=C/c1ccc(-c2ccccc2)cc1)S(=O)(=O)c1ccc(C)cc1 | > 20 µM |  |
| NNC(=O)c1ccncc1 [ISONIAZID] | 0.36 µM | MIC [2]: > 7.3 µM |
| COC(=O)/C=C/N(/N=C/C=C(C)C)S(=O)(=O)c1ccc(C)cc1 | 5 µM | MIC [2]: 10 µM |
| COC(=O)/C=C\N(/N=C/C=C/c1ccc(OC)cc1)S(=O)(=O)c1ccc(C)cc1 | > 20 µM |  |
| COC(=O)/C=C/N(/N=C/c1ccc([N+](=O)[O-])cc1)S(=O)(=O)c1ccc(C)cc1 | > 20 µM |  |
| O=C(N/N=C\c1ccco1)c1cc(C23CC4CC(CC(C4)C2)C3)c2ccccc2n1 |  | MIC [4]: 3.12 µg/mL (≈ 7.81 µM) |
| COC(=O)/C=C/N(/N=C/c1ccccc1)S(=O)(=O)c1ccc(C)cc1 | 1.25 µM | IC50 [6]: > 13.3 µM; MIC [2]: 2.5 µM; selectivity ratio [7]: 10.6 |
| COC(=O)/C=C/N(/N=C/c1ccccc1C(F)(F)F)S(=O)(=O)c1ccc(C)cc1 | 20 µM |  |
| COC(=O)/C=C\N(/N=C/c1ccc(-c2ccccc2)cc1)S(=O)(=O)c1ccc(C)cc1 | > 20 µM |  |
| COC(=O)/C=C/N(/N=C/C1=CC2CC(C1)C2(C)C)S(=O)(=O)c1ccc(C)cc1 (stereo not drawn) | > 20 µM |  |
| COC(=O)/C=C/N(/N=C/C1=CCCCC1)S(=O)(=O)c1ccc(C)cc1 | 10 µM |  |
| COC(=O)/C=C/N(/N=C/c1ccc[nH]1)S(=O)(=O)c1ccc(C)cc1 | > 20 µM |  |
| COC(=O)/C=C/N(/N=C/c1ccccc1OC)S(=O)(=O)c1ccc(C)cc1 | 1.25 µM | IC50 [6]: > 12.2 µM; MIC [2]: 5 µM; selectivity ratio [7]: 9.76 |
